Measurements published in ChEMBL document CHEMBL1154352, “Toll-like receptor 7 selective synthetic oligoribonucleotide agonists: synthesis and structure-activity relationship studies” (J Med Chem, 2009).
Activity calls are given as the source filed them. The rule behind the calls is not given here.

Assays:
[1] = target: T1, Toll-like receptor 7 (Homo sapiens) (UniProt Q9NYK1); test: Activation of human TLR7 expressed in HEK293XL assessed as fold induction of NF-kappaB activity at 50 ug/ml after 18 hrs by reporter gene assay relative to control
T1 sequence (whole entry): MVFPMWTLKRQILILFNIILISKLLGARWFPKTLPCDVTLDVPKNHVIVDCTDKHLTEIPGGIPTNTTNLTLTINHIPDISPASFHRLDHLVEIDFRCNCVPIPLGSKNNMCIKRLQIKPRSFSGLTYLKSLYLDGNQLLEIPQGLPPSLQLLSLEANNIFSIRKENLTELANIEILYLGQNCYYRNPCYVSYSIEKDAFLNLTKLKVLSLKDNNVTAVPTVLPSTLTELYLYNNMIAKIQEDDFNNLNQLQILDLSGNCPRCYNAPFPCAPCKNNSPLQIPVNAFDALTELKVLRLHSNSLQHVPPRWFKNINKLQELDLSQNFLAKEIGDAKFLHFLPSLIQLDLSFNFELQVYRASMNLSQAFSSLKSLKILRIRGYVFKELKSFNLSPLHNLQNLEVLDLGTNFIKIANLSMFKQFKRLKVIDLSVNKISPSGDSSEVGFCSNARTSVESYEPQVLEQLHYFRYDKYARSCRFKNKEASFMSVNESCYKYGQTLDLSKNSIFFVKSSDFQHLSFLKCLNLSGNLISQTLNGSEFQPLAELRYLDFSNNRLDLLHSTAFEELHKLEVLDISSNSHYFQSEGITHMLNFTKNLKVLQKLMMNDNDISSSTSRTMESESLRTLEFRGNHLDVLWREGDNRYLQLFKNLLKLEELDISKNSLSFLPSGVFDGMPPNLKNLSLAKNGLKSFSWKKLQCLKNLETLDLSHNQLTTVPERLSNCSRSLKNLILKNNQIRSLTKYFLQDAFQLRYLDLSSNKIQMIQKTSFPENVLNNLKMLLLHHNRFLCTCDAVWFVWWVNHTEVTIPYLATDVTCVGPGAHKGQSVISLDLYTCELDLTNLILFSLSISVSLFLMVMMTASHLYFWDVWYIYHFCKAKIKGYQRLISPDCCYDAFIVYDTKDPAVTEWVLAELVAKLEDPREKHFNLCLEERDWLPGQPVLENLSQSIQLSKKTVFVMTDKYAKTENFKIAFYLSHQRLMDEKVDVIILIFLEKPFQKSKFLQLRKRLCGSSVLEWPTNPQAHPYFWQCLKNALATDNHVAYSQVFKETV
Summary of the method: (§1)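 HEK293 cells stably expressing human TLR7 or TLR8, transiently transfected with SEAP reporter plasmid; medium replaced, SIMRA compounds added, 18 h incubation. Supernatant SEAP measured by QuantiBlue; expressed as fold increase in NF-κB activity over PBS control. Tabulated data at 50 μg/mL, representative of three independent experiments.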

Homo sapiens = species: Homo sapiens; test: Ratio of human TLR7 activity to human TLR8 activity
Summary of the method: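 TLR7/TLR8 ratio computed from fold NF-κB (SEAP reporter) activation in HEK293 cells stably expressing human TLR7 versus TLR8, compounds at 50 μg/mL, 18 h exposure; representative of three independent experiments.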

Splenocyte [2] = test: Immunomodulatory activity in C57BL/6 mouse splenocytes bearing TLR7 receptor assessed as IL12 release at 100 ug/ml after 24 hrs by ELISA; type: functional, cell-based
Summary of the method: (§2)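 C57BL/6 splenocytes in RPMI 1640 with 10% FBS, penicillin/streptomycin, 2 mM L-glutamine, plated at 5 × 10^6 cells/mL; compounds in PBS added, 37 °C for 24 h. Supernatant IL-12 and IL-6 by ELISA; representative of three independent experiments.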

[3] = Metabolic stability in human serum assessed as full length product remaining after 10 mins by HPLC; type: ADME, cell-free; conditions: read-out: Stability
Summary of the method: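 About 0.5 A260 units compound in 1% human serum in PBS, 37 °C; aliquot taken at 10 min, analysed by anion-exchange HPLC for percent intact full-length product.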

[4] = target: T2, Toll-like receptor 8 (Homo sapiens) (UniProt Q9NR97); test: Activation of human TLR8 expressed in HEK293XL assessed as fold induction of NF-kappaB activity at 50 ug/ml after 18 hrs by reporter gene assay relative to control; summary of the method: as §1
T2 sequence (whole entry): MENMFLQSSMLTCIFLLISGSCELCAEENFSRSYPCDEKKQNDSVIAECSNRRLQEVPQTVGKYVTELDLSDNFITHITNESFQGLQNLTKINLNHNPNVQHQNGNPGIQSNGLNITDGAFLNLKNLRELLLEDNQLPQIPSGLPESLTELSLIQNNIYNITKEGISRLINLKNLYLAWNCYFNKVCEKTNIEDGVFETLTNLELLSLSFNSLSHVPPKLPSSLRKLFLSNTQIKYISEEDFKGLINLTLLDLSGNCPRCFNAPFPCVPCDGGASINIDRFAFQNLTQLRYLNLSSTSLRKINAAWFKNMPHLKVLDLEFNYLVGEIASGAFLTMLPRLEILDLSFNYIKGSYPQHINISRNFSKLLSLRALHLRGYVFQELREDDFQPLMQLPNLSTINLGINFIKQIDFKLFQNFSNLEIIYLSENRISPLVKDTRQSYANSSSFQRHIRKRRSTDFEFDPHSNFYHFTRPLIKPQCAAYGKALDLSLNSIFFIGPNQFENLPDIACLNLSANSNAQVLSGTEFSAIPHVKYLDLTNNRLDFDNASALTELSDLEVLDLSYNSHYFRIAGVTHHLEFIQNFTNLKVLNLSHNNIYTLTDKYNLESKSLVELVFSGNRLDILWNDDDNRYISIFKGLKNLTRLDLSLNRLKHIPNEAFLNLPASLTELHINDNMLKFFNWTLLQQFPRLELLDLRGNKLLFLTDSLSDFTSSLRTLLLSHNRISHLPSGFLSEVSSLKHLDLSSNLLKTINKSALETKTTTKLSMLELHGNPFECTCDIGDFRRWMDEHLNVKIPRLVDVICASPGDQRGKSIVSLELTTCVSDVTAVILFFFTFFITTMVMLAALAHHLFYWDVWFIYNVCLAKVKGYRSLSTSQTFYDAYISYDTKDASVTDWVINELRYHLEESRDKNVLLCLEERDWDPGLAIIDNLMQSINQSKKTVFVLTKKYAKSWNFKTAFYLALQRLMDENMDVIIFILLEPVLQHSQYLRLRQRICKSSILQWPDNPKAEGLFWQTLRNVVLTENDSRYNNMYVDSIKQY

Splenocyte [5] = test: Immunomodulatory activity in C57BL/6 mouse splenocytes bearing TLR7 receptor assessed as IL6 release at 100 ug/ml after 24 hrs by ELISA; type: functional, cell-based; summary of the method: as §2

| fold change (FC) [1] | Ratio (Homo sapiens) | Activity (Splenocyte [2]) | remaining at 10 min [3] [%] | fold change (FC) [4] | Activity (Splenocyte [5]) | SMILES |
| --- | --- | --- | --- | --- | --- | --- |
| 16.8 | 7 | Active | 79 | 2.4 | Active | Nc1ccn([C@@H]2O[C@H](COP(=O)(S)O[C@H]3[C@@H](O)[C@H](n4cnc5c(N)ncnc54)O[C@@H]3CO)[C@@H](OP(=O)(S)OC[C@H]3O[C@@H](n4ccc(=O)[nH]c4=O)[C@H](O)[C@@H]3OP(=O)(S)OC[C@H]3O[C@@H](n4ccc5c(=O)[nH]c(N)nc54)[C@H](O)[C@@H]3OP(=O)(S)OC[C@H]3O[C@@H](n4cnc5c(N)ncnc54)[C@H](O)[C@@H]3OP(=O)(S)OC[C@H]3O[C@@H](n4ccc5c(=O)[nH]c(N)nc54)[C@H](O)[C@@H]3OP(=O)(S)OC[C@H]3O[C@@H](n4cnc5c(N)ncnc54)[C@H](O)[C@@H]3OP(=O)(S)OC[C@H]3O[C@@H](n4ccc5c(=O)[nH]c(N)nc54)[C@H](O)[C@@H]3OP(=O)(S)OC[C@H]3O[C@@H](n4ccc(N)nc4=O)[C@H](O)[C@@H]3OP(=O)(S)OC[C@H]3O[C@@H](n4ccc(=O)[nH]c4=O)[C@H](O)[C@@H]3OP(=O)(S)OC[C@H]3O[C@@H](n4ccc(=O)[nH]c4=O)[C@H](O)[C@@H]3OP(=O)(S)OCC(O)COP(=O)(S)O[C@H]3[C@@H](O)[C@H](n4ccc(=O)[nH]c4=O)O[C@@H]3COP(=O)(S)O[C@H]3[C@@H](O)[C@H](n4ccc(=O)[nH]c4=O)O[C@@H]3COP(=O)(S)O[C@H]3[C@@H](O)[C@H](n4ccc(N)nc4=O)O[C@@H]3COP(=O)(S)O[C@H]3[C@@H](O)[C@H](n4ccc5c(=O)[nH]c(N)nc54)O[C@@H]3COP(=O)(S)O[C@H]3[C@@H](O)[C@H](n4cnc5c(N)ncnc54)O[C@@H]3COP(=O)(S)O[C@H]3[C@@H](O)[C@H](n4ccc5c(=O)[nH]c(N)nc54)O[C@@H]3COP(=O)(S)O[C@H]3[C@@H](O)[C@H](n4cnc5c(N)nc(N)nc54)O[C@@H]3COP(=O)(S)O[C@H]3[C@@H](O)[C@H](n4ccc5c(=O)[nH]c(N)nc54)O[C@@H]3COP(=O)(S)O[C@H]3[C@@H](O)[C@H](n4ccc(=O)[nH]c4=O)O[C@@H]3COP(=O)(S)O[C@H]3[C@@H](O)[C@H](n4ccc(N)nc4=O)O[C@@H]3COP(=O)(S)O[C@H]3[C@@H](O)[C@H](n4cnc5c(N)ncnc54)O[C@@H]3CO)[C@H]2O)c(=O)n1 (some centres not stated) |
| 14.7 | 3 | Active | 84 | 4.9 | Active | Nc1ccn([C@@H]2O[C@H](COP(=O)(S)O[C@H]3[C@@H](O)[C@H](n4cnc5c(N)ncnc54)O[C@@H]3CO)[C@@H](OP(=O)(S)OC[C@H]3O[C@@H](n4ccc(=O)[nH]c4=O)[C@H](O)[C@@H]3OP(=O)(S)OC[C@H]3O[C@@H](n4ccc(=O)[nH]c4=O)[C@H](O)[C@@H]3OP(=O)(S)OC[C@H]3O[C@@H](n4ccc5c(=O)[nH]c(N)nc54)[C@H](O)[C@@H]3OP(=O)(S)OC[C@H]3O[C@@H](n4cnc5c(N)ncnc54)[C@H](O)[C@@H]3OP(=O)(S)OC[C@H]3O[C@@H](n4cnc5c(N)ncnc54)[C@H](O)[C@@H]3OP(=O)(S)OC[C@H]3O[C@@H](n4ccc(N)nc4=O)[C@H](O)[C@@H]3OP(=O)(S)OC[C@H]3O[C@@H](n4ccc(=O)[nH]c4=O)[C@H](O)[C@@H]3OP(=O)(S)OC[C@H]3O[C@@H](n4ccc(=O)[nH]c4=O)[C@H](O)[C@@H]3OP(=O)(S)OC[C@H]3O[C@@H](n4ccc5c(=O)[nH]c(N)nc54)[C@H](O)[C@@H]3OP(=O)(S)OCC(O)COP(=O)(S)O[C@H]3[C@@H](O)[C@H](n4ccc5c(=O)[nH]c(N)nc54)O[C@@H]3COP(=O)(S)O[C@H]3[C@@H](O)[C@H](n4ccc(=O)[nH]c4=O)O[C@@H]3COP(=O)(S)O[C@H]3[C@@H](O)[C@H](n4ccc(=O)[nH]c4=O)O[C@@H]3COP(=O)(S)O[C@H]3[C@@H](O)[C@H](n4ccc(N)nc4=O)O[C@@H]3COP(=O)(S)O[C@H]3[C@@H](O)[C@H](n4cnc5c(N)ncnc54)O[C@@H]3COP(=O)(S)O[C@H]3[C@@H](O)[C@H](n4cnc5c(N)ncnc54)O[C@@H]3COP(=O)(S)O[C@H]3[C@@H](O)[C@H](n4ccc5c(=O)[nH]c(N)nc54)O[C@@H]3COP(=O)(S)O[C@H]3[C@@H](O)[C@H](n4ccc(=O)[nH]c4=O)O[C@@H]3COP(=O)(S)O[C@H]3[C@@H](O)[C@H](n4ccc(=O)[nH]c4=O)O[C@@H]3COP(=O)(S)O[C@H]3[C@@H](O)[C@H](n4ccc(N)nc4=O)O[C@@H]3COP(=O)(S)O[C@H]3[C@@H](O)[C@H](n4cnc5c(N)ncnc54)O[C@@H]3CO)[C@H]2O)c(=O)n1 (some centres not stated) |
